Measured values published in article PMC9116722 (Cancer chemotherapy and pharmacology, 2022).
“Also recorded” adds a separate entry of the source.

Test: Adverse events
Assay type: in vivo, human
Procedure, shortened: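 Patients with germline BRCA-mutated cancers, or BRCA-wildtype TNBC or platinum-refractory ovarian cancer, took oral drug continuously twice daily in 28-day cycles. There were nine dose levels from 50 to 500 mg BID under 3+3 escalation, run separately per cohort after the first DLT. Toxicities were graded by CTCAE v4.0, with DLTs assessed during cycle 1.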

## C[C@]1(c2nc3c(C(N)=O)cccc3[nH]2)CCCN1 [veliparib]
BRCAmut, DL9 500/500 mg AM/PM
  Any Grade 3 toxicity: 1 (14) number of patients (%)
  Any Grade 4 toxicity: 1 (14) number of patients (%)
  Appendicitis, Grade 3: 0 number of patients (%)
  Aspartate aminotransferase increased, Grade 3: 0 number of patients (%)
  Dehydration, Grade 3: 0 number of patients (%)
  Dyspnea, Grade 4: 1 (14) number of patients (%)
  Fatigue, Grade 3: 0 number of patients (%)
  Headache, Grade 3: 0 number of patients (%)
  Hypophosphatemia, Grade 3: 0 number of patients (%)
  Lymphocyte count decreased, Grade 3: 1 (14) number of patients (%)
  Lymphocyte count decreased, Grade 4: 0 number of patients (%)
  Nausea, Grade 3: 0 number of patients (%)
  Platelet count decreased, Grade 4: 1 (14) number of patients (%)
  Thromboembolic event, Grade 3: 0 number of patients (%)
  Thromboembolic event, Grade 4: 0 number of patients (%)
  Urinary tract infection, Grade 3: 0 number of patients (%)
BRCAmut, all dose levels
  Abdominal pain, Grade 3: 2 (3) number of patients (%)
  Alkaline phosphatase increased, Grade 3: 1 (1) number of patients (%)
  Anemia, Grade 3: 1 (1) number of patients (%)
  Anemia, Grade 4: 1 (1) number of patients (%)
  Any Grade 3/4 toxicity: 17 (24) number of patients (%)
  Any Grade 3 toxicity: 15 (21) number of patients (%)
  Any Grade 4 toxicity: 3 (4) number of patients (%)
  Appendicitis, Grade 3: 1 (1) number of patients (%)
  Aspartate aminotransferase increased, Grade 3: 1 (1) number of patients (%)
  Dehydration, Grade 3: 1 (1) number of patients (%)
  Dyspnea, Grade 4: 1 (1) number of patients (%)
  Fatigue, Grade 3: 1 (1) number of patients (%)
  Headache, Grade 3: 1 (1) number of patients (%)
  Hypophosphatemia, Grade 3: 1 (1) number of patients (%)
  Lymphocyte count decreased, Grade 3: 9 (13) number of patients (%)
  Lymphocyte count decreased, Grade 4: 1 (1) number of patients (%)
  Nausea, Grade 3: 2 (3) number of patients (%)
  Platelet count decreased, Grade 4: 1 (1) number of patients (%)
  Thromboembolic event, Grade 3: 2 (3) number of patients (%)
  Thromboembolic event, Grade 4: 1 (1) number of patients (%)
  Urinary tract infection, Grade 3: 1 (1) number of patients (%)
BRCAwt group
  grade 3/4 decreased lymphocyte count: 18%
  incidence of grade 3/4 toxicity: 29%
BRCAwt, DL1 50/50 mg AM/PM
  Any Grade 3 toxicity: 0 number of patients (%)
  Basilic vein thrombosis, Grade 3: 0 number of patients (%)
  Dyspnea, Grade 3: 0 number of patients (%)
  Fatigue, Grade 3: 0 number of patients (%)
  Hypophosphatemia, Grade 3: 0 number of patients (%)
  Lymphocyte count decreased, Grade 3: 0 number of patients (%)
BRCAwt, DL2 100/50 mg AM/PM
  Any Grade 3 toxicity: 1 (33) number of patients (%)
  Basilic vein thrombosis, Grade 3: 0 number of patients (%)
  Dyspnea, Grade 3: 0 number of patients (%)
  Fatigue, Grade 3: 0 number of patients (%)
  Hypophosphatemia, Grade 3: 0 number of patients (%)
  Lymphocyte count decreased, Grade 3: 1 (33) number of patients (%)
BRCAwt, DL3 100/100 mg AM/PM
  Any Grade 3 toxicity: 0 number of patients (%)
  Basilic vein thrombosis, Grade 3: 0 number of patients (%)
  Dyspnea, Grade 3: 0 number of patients (%)
  Fatigue, Grade 3: 0 number of patients (%)
  Hypophosphatemia, Grade 3: 0 number of patients (%)
  Lymphocyte count decreased, Grade 3: 0 number of patients (%)
BRCAwt, DL6 200/200 mg AM/PM
  Any Grade 3 toxicity: 2 (67) number of patients (%)
  Basilic vein thrombosis, Grade 3: 1 (33) number of patients (%)
  Dyspnea, Grade 3: 0 number of patients (%)
  Fatigue, Grade 3: 0 number of patients (%)
  Hypophosphatemia, Grade 3: 0 number of patients (%)
  Lymphocyte count decreased, Grade 3: 1 (33) number of patients (%)
BRCAwt, DL7 300/300 mg AM/PM
  Any Grade 3 toxicity: 0 number of patients (%)
  Basilic vein thrombosis, Grade 3: 0 number of patients (%)
  Dyspnea, Grade 3: 0 number of patients (%)
  Fatigue, Grade 3: 0 number of patients (%)
  Hypophosphatemia, Grade 3: 0 number of patients (%)
  Lymphocyte count decreased, Grade 3: 0 number of patients (%)
BRCAwt, DL8 400/400 mg AM/PM
  Any Grade 3 toxicity: 3 (43) number of patients (%)
  Basilic vein thrombosis, Grade 3: 0 number of patients (%)
  Dyspnea, Grade 3: 1 (14) number of patients (%)
  Fatigue, Grade 3: 1 (14) number of patients (%)
  Hypophosphatemia, Grade 3: 1 (14) number of patients (%)
  Lymphocyte count decreased, Grade 3: 1 (14) number of patients (%)
BRCAwt, all dose levels
  Any Grade 3 toxicity: 8 (29) number of patients (%)
  Basilic vein thrombosis, Grade 3: 1 (4) number of patients (%)
  Dyspnea, Grade 3: 1 (4) number of patients (%)
  Fatigue, Grade 3: 1 (4) number of patients (%)
  Hypophosphatemia, Grade 3: 1 (4) number of patients (%)
  Lymphocyte count decreased, Grade 3: 5 (18) number of patients (%)
DL7-DL9
  patients who came off study after non-dose limiting nausea: 6 patients
All patients
  all-grade decreased lymphocyte count (lymphopenia): 38%
  all-grade nausea: 65%
  grade 3/4 lymphopenia: 15%
  grade 3 or 4 anemia: 6%
Continuous single-agent
  overall tolerability: safe and tolerable; also recorded: well-tolerated
